These results are taken from ChEMBL document CHEMBL1129079, “Synthesis and antiviral evaluation of certain disubstituted benzimidazole ribonucleosides” (J Med Chem, 1996).

Each structure is given as a SMILES string.

The subject of one assay is Human alphaherpesvirus 1. As to the kind of experiment: Antiviral activity against herpes simplex virus type 1 (HSV-1) was performed by HSV-1 ELISA assays. In kind it is functional, organism-based. In a few lines:
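HSV-1 strain KOS (used in most experiments); ELISA read-out, quadruplicate wells; IC50 from linear regression of percent inhibition against log drug concentration.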

The next assay has as its system HFF. Description: Cytotoxicity produced in human foreskin fibroblasts (HFF) cells was estimated by visual scoring of cells unaffected by virus infection in the plaque-reduction assay. In kind it is ADME, cell-based. In a few lines:
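Uninfected HFF cells in the HCMV plaque-reduction plates, examined at 30-fold magnification; drug-induced cytopathology scored 0–4 on the day of staining for plaque counting.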

Assay [1] concerns Human betaherpesvirus 5. Description: Antiviral activity against human cytomegalovirus (HCMV) in plaque reduction assay. The assay is classed as functional, organism-based. In a few lines:
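HCMV Towne strain (plaque-purified P0) on HFF monolayers; inoculum ~100 PFU in 0.2 mL; compounds dissolved in overlay medium; plaques counted after staining; IC50 from linear regression of percent inhibition vs log concentration; averages of duplicate or triplicate experiments.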
(In general: Plaques are areas of infected cells; plaque reduction assays count them against a control.)

The test system of assay [2] is KB. Description: Inhibitory activity against growth of human epidermoid oral carcinoma KB cell line. In kind it is functional, cell-based. The essentials:
(§1)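 KB cells grown in MEM with Hank's salts plus 10% calf serum; logarithmically growing cells, staining-based growth read-out, quadruplicate assays; IC50 from linear regression of percent inhibition vs log drug concentration.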

In assay [3] the test system is Human betaherpesvirus 5. Description: Antiviral activity against human cytomegalo virus (HCMV) in yield reduction assay. The assay is classed as functional.
Assay [4] deals with Human betaherpesvirus 5. As to the kind of experiment: Antiviral activity against human cytomegalovirus (HCMV) in yield reduction assay. In kind it is functional.
Assay [5] concerns KB. As to the kind of experiment: Inhibitory activity against growth of KB cell. In kind it is functional, cell-based. To be noted: Homo sapiens. In a few lines:
as §1

For orientation: IC50 means the midpoint of a concentration-inhibition curve. `OC[C@H]1O[C@@H](n2c(=S)[nH]c3ccc(Cl)cc32)[C@H](O)[C@@H]1O`: the IC50 in the assay with Human alphaherpesvirus 1, with HFF, with Human betaherpesvirus 5 [1] and in the assay with KB [2] was over 100 µM each time.
Consider `O=[N+]([O-])c1ccc2[nH]c(Cl)nc2c1`, for which the IC50 was 21 µM in the assay with Human alphaherpesvirus 1, 20 µM in the assay on HFF and 6 µM with Human betaherpesvirus 5 [1].
The IC90 is the concentration needed for an effect of 90%. In turn, `OC[C@H]1O[C@@H](n2c(Cl)nc3cc(Cl)c(Cl)cc32)[C@H](O)[C@@H]1O` displayed an IC90 with Human betaherpesvirus 5 [3] of 1.3 µM. For the same molecule, in the assay on Human betaherpesvirus 5 [1], the IC50 came to 2.8 µM.
Consider `Nc1ccc2nc(Cl)n(C3O[C@H](CO)[C@@H](O)[C@H]3O)c2c1` (stereo partly specified), for which the IC50 in the assay on Human alphaherpesvirus 1 was over 100 µM; with HFF it was over 300 µM; in the assay with Human betaherpesvirus 5 [1], over 100 µM.
As for `CSc1nc2ccc(Cl)cc2n1C1O[C@H](CO)[C@@H](O)[C@H]1O` (stereo partly specified), the concentration for half-maximal inhibition (IC50) with Human alphaherpesvirus 1 is under 100 µM; in the assay on HFF, over 100 µM; in the assay with Human betaherpesvirus 5 [1], over 100 µM.
For `OC[C@H]1OC(n2c(Cl)nc3ccc(Cl)cc32)[C@H](O)[C@@H]1O` (stereo partly specified), the IC50 in the assay with Human alphaherpesvirus 1 was over 100 µM; in the assay with HFF, over 100 µM; with Human betaherpesvirus 5 [1] it was 58 µM. This molecule displayed an IC90 in the assay on Human betaherpesvirus 5 [4] of 52 µM.
Regarding `OC[C@H]1OC(n2c(Cl)nc3cc(Cl)ccc32)[C@H](O)[C@@H]1O` (stereo partly specified), the values for the IC50 with Human alphaherpesvirus 1, in the assay with HFF and in the assay on Human betaherpesvirus 5 [1] were over 100 µM, over 100 µM and 150 µM, respectively. The molecule further yielded a concentration for an effect of 90% (IC90) with Human betaherpesvirus 5 [4] of 100 µM.
For `Nc1ccc2c(c1)nc(Cl)n2C1O[C@H](CO)[C@@H](O)[C@H]1O` (stereo partly specified), the IC50 in the assay on HFF and with Human betaherpesvirus 5 [1] was over 300 µM throughout.
As for `OC[C@H]1OC(n2c(SCc3ccccc3)nc3ccc(Cl)cc32)[C@H](O)[C@@H]1O` (stereo partly specified), the IC50 in the assay on Human alphaherpesvirus 1, in the assay on HFF and in the assay on Human betaherpesvirus 5 [1] was over 100 µM each time.
Turning to `COc1nc2ccc(Cl)cc2n1C1O[C@H](CO)[C@@H](O)[C@H]1O` (stereo partly specified), the IC50 in the assay with Human alphaherpesvirus 1, in the assay on HFF, with Human betaherpesvirus 5 [1] and with KB [2] was over 100 µM in each case.
In turn, `OC[C@H]1O[C@@H](n2cnc3cc(Cl)c(Cl)cc32)[C@H](O)[C@@H]1O` [DICHLORORIBOBENZIMIDAZOLE] gave an IC90 in the assay on Human betaherpesvirus 5 [4] of 19 µM.
For `Nc1nc2c(ncn2COC(CO)CO)c(=O)[nH]1` [GANCICLOVIR], the IC50 in the assay with HFF and with KB [5] was over 100 µM each time. This molecule returned an IC90 in the assay with Human betaherpesvirus 5 [3] of 1.6 µM.
